{"source": "paper PMC6543826", "about": "(Bioorganic chemistry, 2018)", "key": {"[1]": {"test_system": "KM 12", "assay": "cells", "format": "cell-based", "conditions": "KM 12, 10^−5 M, 48 h"}, "[2]": {"test_system": "NCI-H23", "assay": "cells", "format": "cell-based", "conditions": "NCI-H23, 10^−5 M, 48 h"}, "[3]": {"test_system": "OVCAR-5", "assay": "cells", "format": "cell-based", "conditions": "OVCAR-5, 10^−5 M, 48 h"}, "[4]": {"test_system": "IGROV1", "assay": "cells", "format": "cell-based", "conditions": "IGROV1, 10^−5 M, 48 h"}, "[5]": {"test_system": "SNB-75", "assay": "cells", "format": "cell-based", "conditions": "SNB-75, 10^−5 M, 48 h"}, "[6]": {"test_system": "MALME-3M", "assay": "cells", "format": "cell-based", "conditions": "MALME-3M, 10^−5 M, 48 h"}, "[7]": {"test_system": "SK-MEL-28", "assay": "cells", "format": "cell-based", "conditions": "SK-MEL-28, 10^−5 M, 48 h"}, "[8]": {"test_system": "MDA-MB-468", "assay": "cells", "format": "cell-based", "conditions": "MDA-MB-468, 10^−5 M, 48 h"}, "[9]": {"test_system": "MCF7", "assay": "cells", "format": "cell-based", "conditions": "MCF7, 10^−5 M, 48 h"}, "[10]": {"test_system": "M14", "assay": "cells", "format": "cell-based", "conditions": "M14, 10^−5 M, 48 h"}, "[11]": {"test_system": "MOLT-4", "assay": "cells", "format": "cell-based", "conditions": "MOLT-4, 10^−5 M, 48 h"}, "[12]": {"test_system": "SN12C", "assay": "cells", "format": "cell-based", "conditions": "10^−5 M, 48 h"}, "[13]": {"test_system": "HCC-2998", "assay": "cells", "format": "cell-based", "conditions": "HCC-2998, 10^−5 M, 48 h"}, "[14]": {"target": "ERK2 (Rattus norvegicus, UniProt P63086)", "sequence (P63086 whole entry)": "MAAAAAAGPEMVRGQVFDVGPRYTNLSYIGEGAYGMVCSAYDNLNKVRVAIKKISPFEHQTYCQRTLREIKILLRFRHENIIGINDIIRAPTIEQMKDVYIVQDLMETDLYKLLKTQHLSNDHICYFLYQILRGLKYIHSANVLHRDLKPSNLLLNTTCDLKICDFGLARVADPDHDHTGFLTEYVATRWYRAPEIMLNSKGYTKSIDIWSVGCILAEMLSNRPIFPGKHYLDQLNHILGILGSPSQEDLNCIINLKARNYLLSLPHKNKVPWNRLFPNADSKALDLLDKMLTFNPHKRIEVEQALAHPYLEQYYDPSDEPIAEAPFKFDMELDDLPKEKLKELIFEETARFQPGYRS", "assay": "in vitro radioactive kinase assay, Ets-1 phosphorylation by ERK2", "format": "biochemical", "method_in_brief": "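Activated rat ERK2 (2 nM) was tested with His-Ets-1 (1–138) at 28–30 °C in HEPES pH 7.5 buffer with 11 mM MgCl2, BSA and 5% DMSO. Reactions were started with [γ-32P]ATP (10 or 100 μM).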"}, "[15]": {"test_system": "UACC-62", "assay": "cells", "format": "cell-based", "conditions": "UACC-62, 10^−5 M, 48 h"}, "[16]": {"test_system": "UO-31", "assay": "cells", "format": "cell-based", "conditions": "UO-31, 10^−5 M, 48 h"}, "[17]": {"test_system": "RXF 393", "assay": "cells", "format": "cell-based", "conditions": "RXF 393, 10^−5 M, 48 h"}, "[18]": {"test_system": "BT-549", "assay": "cells", "format": "cell-based", "conditions": "BT-549, 10^−5 M, 48 h"}, "[19]": {"test_system": "ACHN", "assay": "cells", "format": "cell-based", "conditions": "10^−5 M, 48 h"}, "[20]": {"target": "p38MAPKα (Homo sapiens, UniProt Q16539)", "sequence (Q16539 whole entry)": "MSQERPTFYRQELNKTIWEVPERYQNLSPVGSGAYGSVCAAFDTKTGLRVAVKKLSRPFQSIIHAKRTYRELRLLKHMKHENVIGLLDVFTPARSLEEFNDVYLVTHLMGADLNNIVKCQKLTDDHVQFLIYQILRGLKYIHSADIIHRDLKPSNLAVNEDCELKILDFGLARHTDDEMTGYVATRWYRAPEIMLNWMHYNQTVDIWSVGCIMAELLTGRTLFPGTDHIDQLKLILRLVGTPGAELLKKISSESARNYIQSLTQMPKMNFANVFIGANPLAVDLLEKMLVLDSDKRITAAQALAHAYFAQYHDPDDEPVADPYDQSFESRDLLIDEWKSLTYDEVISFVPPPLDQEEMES", "assay": "in vitro kinase assay, GST-ATF2", "format": "biochemical"}, "[21]": {"test_system": "SK-MEL-5", "assay": "cells", "format": "cell-based", "conditions": "SK-MEL-5, 10^−5 M, 48 h"}, "[22]": {"test_system": "SR", "assay": "cells", "format": "cell-based", "conditions": "10^−5 M, 48 h"}, "[23]": {"test_system": "A549/ATCC", "assay": "cells", "format": "cell-based", "conditions": "A549/ATCC, 10^−5 M, 48 h"}, "[24]": {"test_system": "SF-539", "assay": "cells", "format": "cell-based", "conditions": "SF-539, 10^−5 M, 48 h"}, "[25]": {"test_system": "HCT-15", "assay": "cells", "format": "cell-based", "conditions": "HCT-15, 10^−5 M, 48 h"}, "[26]": {"test_system": "K-562", "assay": "cells", "format": "cell-based", "conditions": "K-562, 10^−5 M, 48 h"}, "[27]": {"test_system": "MDA-MB-435", "assay": "cells", "format": "cell-based", "conditions": "MDA-MB-435, 10^−5 M, 48 h"}, "[28]": {"test_system": "SF-295", "assay": "cells", "format": "cell-based", "conditions": "SF-295, 10^−5 M, 48 h"}, "[29]": {"test_system": "NCI-H226", "assay": "cells", "format": "cell-based", "conditions": "NCI-H226, 10^−5 M, 48 h"}, "[30]": {"test_system": "SK-OV-3", "assay": "cells", "format": "cell-based", "conditions": "SK-OV-3, 10^−5 M, 48 h"}, "[31]": {"test_system": "RPMI-8226", "assay": "cells", "format": "cell-based", "conditions": "RPMI-8226, 10^−5 M, 48 h"}, "[32]": {"test_system": "SNB-19", "assay": "cells", "format": "cell-based", "conditions": "SNB-19, 10^−5 M, 48 h"}, "[33]": {"test_system": "OVCAR-3", "assay": "cells", "format": "cell-based", "conditions": "OVCAR-3, 10^−5 M, 48 h"}, "[34]": {"target": "JNK2 (Homo sapiens, UniProt P45984)", "sequence (P45984 whole entry)": "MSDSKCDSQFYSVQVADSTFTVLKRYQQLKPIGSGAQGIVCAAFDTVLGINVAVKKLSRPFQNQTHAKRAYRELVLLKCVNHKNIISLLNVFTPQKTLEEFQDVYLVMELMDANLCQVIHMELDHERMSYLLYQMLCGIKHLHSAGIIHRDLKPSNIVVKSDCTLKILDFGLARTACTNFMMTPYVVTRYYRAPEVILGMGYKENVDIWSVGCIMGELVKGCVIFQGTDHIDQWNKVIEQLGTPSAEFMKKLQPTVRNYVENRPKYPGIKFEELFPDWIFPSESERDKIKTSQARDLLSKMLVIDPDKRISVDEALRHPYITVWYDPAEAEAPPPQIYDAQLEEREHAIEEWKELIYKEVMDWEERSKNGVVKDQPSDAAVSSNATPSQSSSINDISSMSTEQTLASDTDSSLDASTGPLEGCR", "assay": "in vitro kinase assay, GST-c-Jun", "format": "biochemical"}, "[35]": {"test_system": "NCI-H460", "assay": "cells", "format": "cell-based", "conditions": "NCI-H460, 10^−5 M, 48 h"}, "[36]": {"test_system": "CCRF-CEM", "assay": "cells", "format": "cell-based", "conditions": "10^−5 M, 48 h"}}, "data": [{"smiles": "O=C1c2ccccc2C(=O)c2c1oc1c2c(=O)[nH]c2ccccc21", "note": "[3a, Naphtho[2′,3′:4,5]furo[3,2-c]quinoline-6,7,12(5H)-trione]", "values": [{"measurement": "Growth percent (G%)", "setting": "[1]", "result": 66.22, "unit": "%"}, {"measurement": "Growth percent (G%)", "setting": "[2]", "result": 65.95, "unit": "%"}, {"measurement": "Growth percent (G%)", "setting": "[3]", "result": 102.37, "unit": "%"}, {"measurement": "Growth percent (G%)", "setting": "[4]", "result": 55.11, "unit": "%"}, {"measurement": "Growth percent (G%)", "setting": "[5]", "result": 112.98, "unit": "%"}, {"measurement": "Growth percent (G%)", "setting": "[6]", "result": 124.29, "unit": "%"}, {"measurement": "Growth percent (G%)", "setting": "[7]", "result": 112.03, "unit": "%"}, {"measurement": "Growth percent (G%)", "setting": "[8]", "result": "−8.43", "unit": "%"}, {"measurement": "Growth percent (G%)", "setting": "[9]", "result": 48.82, "unit": "%"}, {"measurement": "Growth percent (G%)", "setting": "[10]", "result": 73.38, "unit": "%"}, {"measurement": "Growth percent (G%)", "setting": "[11]", "result": 5.55, "unit": "%"}, {"measurement": "Growth percent (G%)", "setting": "[12]", "result": 70.40, "unit": "%"}, {"measurement": "Growth percent (G%)", "setting": "[13]", "result": 102.57, "unit": "%"}, {"measurement": "effect of excess Ets-1 (100 μM) on inhibition of ERK2", "setting": "[14]; 5 μM inhibitor, 100 μM vs 10 μM Ets-1, 100 μM ATP", "result": "did not rescue"}, {"measurement": "IC50", "setting": "[14]; ERK2 IC50, 100 μM ATP, 10 μM Ets-1", "result": "10.2 ± 1.2", "unit": "µM"}, {"measurement": "IC50", "setting": "[14]; ERK2 IC50 at 100 μM ATP /10mM Ets-1, Table 4, 100 μM ATP /10mM Ets-1", "result": "10.2 ± 1.2", "unit": "µM"}, {"measurement": "Growth percent (G%)", "setting": "[15]", "result": 88.73, "unit": "%"}, {"measurement": "Growth percent (G%)", "setting": "[16]", "result": 60.44, "unit": "%"}, {"measurement": "Growth percent (G%)", "setting": "[17]", "result": 97.24, "unit": "%"}, {"measurement": "Growth percent (G%)", "setting": "[18]", "result": 73.94, "unit": "%"}, {"measurement": "Growth percent (G%)", "setting": "[19]", "result": 65.70, "unit": "%"}, {"measurement": "ability to inhibit p38MAPKα (in words)", "setting": "[20]", "result": "did not show any ability to inhibit"}, {"measurement": "IC50", "setting": "[20]; p38MAPKα IC50, 10 μM GST-ATF2", "result": "> 200", "unit": "µM"}, {"measurement": "Growth percent (G%)", "setting": "[21]", "result": 79.73, "unit": "%"}, {"measurement": "Growth percent (G%)", "setting": "[22]", "result": 43.80, "unit": "%"}, {"measurement": "Growth percent (G%)", "setting": "[23]", "result": 97.18, "unit": "%"}, {"measurement": "Growth percent (G%)", "setting": "[24]", "result": 90.30, "unit": "%"}, {"measurement": "Growth percent (G%)", "setting": "[25]", "result": 44.70, "unit": "%"}, {"measurement": "Growth percent (G%)", "setting": "[26]", "result": 55.20, "unit": "%"}, {"measurement": "Growth percent (G%)", "setting": "[27]", "result": 83.72, "unit": "%"}, {"measurement": "Growth percent (G%)", "setting": "[28]", "result": 92.71, "unit": "%"}, {"measurement": "Growth percent (G%)", "setting": "[29]", "result": 78.47, "unit": "%"}, {"measurement": "Growth percent (G%)", "setting": "[30]", "result": 104.46, "unit": "%"}, {"measurement": "Growth percent (G%)", "setting": "[31]", "result": 62.72, "unit": "%"}, {"measurement": "Growth percent (G%)", "setting": "[32]", "result": 103.72, "unit": "%"}, {"measurement": "Growth percent (G%)", "setting": "[33]", "result": "−14.81", "unit": "%"}, {"measurement": "IC50", "setting": "[34]", "result": "> 200", "unit": "µM"}, {"measurement": "ability to inhibit JNK2 (in words)", "setting": "[34]", "result": "did not show any ability to inhibit"}, {"measurement": "Growth percent (G%)", "setting": "[35]", "result": 68.27, "unit": "%"}, {"measurement": "Growth percent (G%)", "setting": "[36]", "result": 20.72, "unit": "%"}]}]}
